According to PubChem BioAssay:
The source made the active and inactive calls.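 Rule for the calls, unless noted: active = viability loss from added drug above about 55%, and viability with drug at most 40%, in both replicates (limit read from the data, passing the limit was not always enough); inconclusive = both conditions met in only one replicate; inactive = neither replicate meets both conditions.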

Legend:
[1] = reducers of endogenous Her2 protein level, primary screen, SKBR3 breast tumor cells, AlphaScreen, ATP viability (AID 461;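 active = Her2 level under about 52% in both replicate screens, with viability over 70% of control, limit read from the data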;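 for Her2 level: lower value means less Her2 protein in the cells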;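 for viability: percent of carrier control wells set as 100% viability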); conditions: 18-24 h, measured here: SKBR3 viability, ATP luminescence, at 10 µM
[2] = molecular target: Receptor tyrosine-protein kinase erbB-2 (Homo sapiens) (UniProt P04626); assay: as above; conditions: 18-24 h, at 10 µM, stronger effect = lower value
Chain of Receptor tyrosine-protein kinase erbB-2 (Homo sapiens) (P04626 whole entry, looked up): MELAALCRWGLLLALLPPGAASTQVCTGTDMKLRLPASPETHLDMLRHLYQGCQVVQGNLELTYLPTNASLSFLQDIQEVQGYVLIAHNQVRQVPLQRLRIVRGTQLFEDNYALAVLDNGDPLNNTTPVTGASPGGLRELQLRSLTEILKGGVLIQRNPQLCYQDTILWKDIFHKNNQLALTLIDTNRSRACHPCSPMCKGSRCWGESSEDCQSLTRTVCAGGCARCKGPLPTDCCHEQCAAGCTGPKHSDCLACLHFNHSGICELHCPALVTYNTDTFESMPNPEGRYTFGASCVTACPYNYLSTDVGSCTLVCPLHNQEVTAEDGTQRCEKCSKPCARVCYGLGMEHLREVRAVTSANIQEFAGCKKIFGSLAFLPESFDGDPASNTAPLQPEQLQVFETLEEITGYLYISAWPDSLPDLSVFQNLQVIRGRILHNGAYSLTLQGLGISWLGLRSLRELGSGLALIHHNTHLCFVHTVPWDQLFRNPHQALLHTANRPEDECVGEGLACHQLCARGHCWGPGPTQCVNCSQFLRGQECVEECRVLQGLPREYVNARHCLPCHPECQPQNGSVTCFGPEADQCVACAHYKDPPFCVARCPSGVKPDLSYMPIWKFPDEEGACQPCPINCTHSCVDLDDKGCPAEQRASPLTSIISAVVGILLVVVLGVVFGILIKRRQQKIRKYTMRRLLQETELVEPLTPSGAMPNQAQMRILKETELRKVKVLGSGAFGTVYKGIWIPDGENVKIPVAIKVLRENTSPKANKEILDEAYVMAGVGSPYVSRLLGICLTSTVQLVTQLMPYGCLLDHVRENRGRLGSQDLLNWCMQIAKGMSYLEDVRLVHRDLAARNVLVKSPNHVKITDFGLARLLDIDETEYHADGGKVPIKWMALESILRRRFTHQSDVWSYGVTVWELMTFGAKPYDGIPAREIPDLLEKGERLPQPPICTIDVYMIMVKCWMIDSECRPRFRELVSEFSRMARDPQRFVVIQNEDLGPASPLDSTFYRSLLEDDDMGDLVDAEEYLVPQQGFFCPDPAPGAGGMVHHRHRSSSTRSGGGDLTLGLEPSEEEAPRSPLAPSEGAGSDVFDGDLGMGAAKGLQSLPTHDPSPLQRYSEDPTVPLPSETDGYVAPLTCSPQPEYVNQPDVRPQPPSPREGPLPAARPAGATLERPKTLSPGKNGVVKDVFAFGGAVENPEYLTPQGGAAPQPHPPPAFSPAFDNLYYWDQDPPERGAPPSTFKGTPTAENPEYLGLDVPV

[3] = SK-BR-3 cell growth inhibitors, pilot screen, 24 h, human (AID 572;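 active = viability at or below 10% of carrier control in both of two separate runs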;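 note: compound exposure lasted between 18 and 24 h rather than exactly 24 h; 100% = carrier-treated control wells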); conditions: SK-BR-3 viability, CellTiter-Glo luminescence, at 10 µM, stronger effect = lower value
[4] = HUVEC growth inhibition – cell-based, human, primary screen (AID 575;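 active = viability at or below 30% in both replicate assays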;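 note: 100% = median of untreated cell wells with 0.1% DMSO on each plate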); conditions: HUVEC proliferation, CellTiter-Glo luminescence, 72 h; at 10 µM; stronger effect = lower value
Outline: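 material = primary HUVEC, no more than 12 passages | input = 1250 cells per well | controls = vehicle and MePR control wells | measured by = CTG luminescence | times = 72 h compound incubation | format = collagen-coated 384-well format | read-out = % viability vs DMSO wells | doses = single 10 µM dose, 0.1% DMSO, from 5x medium stock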

[5] = growth inhibitors of H69AR lung tumor, primary screen, human, duplicate replicates (AID 580;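 active = viability at or under a set limit in both replicates, limit being median viability minus 3 SD, cut at about 48% in these data, passing the limit was not always enough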;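 note: 100% = mean luminescence of untreated wells and 0% = no signal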); conditions: H69AR lung tumor cells viability, ATP luminescence, 72 h; at 10 µM; stronger effect = lower value
[6] = reversal of MRP1-mediated doxorubicin resistance, pilot screen, H69AR cells, doxorubicin co-treatment (AID 601); conditions: CellTiter-Glo, 72 h, at 10 µM; for differential viability (reversal): stronger effect = higher value
[7] = 384-well plate pilot, post-Golgi transport modulator project, inhibition of yeast transport mutant growth (AID 636; in the data active = inhibition above about 31%); conditions: absorbance 615 nm, about 18 h, stronger effect = higher value
[8] = growth suppression of yeast trafficking mutant, preliminary HTS, modulators of trafficking downstream of Golgi apparatus project, 1536-format plate, OD 615 nm (AID 637; in the data active = inhibition above about 30%); conditions: yeast transport mutant growth, absorbance 615 nm, 18 h; stronger effect = higher value
[9] = H69AR cells + 2 uM doxorubicin, measured here: viability with 2 uM doxorubicin, stronger effect = lower value
[10] = H69AR cells, compound alone cytotoxicity

SMILES	viability [1]	Her2 level [2]	viability [3]	viability [4]	viability [5]	differential viability (reversal) ([6]; H69AR cells + 2 uM doxorubicin)	viability [6, 9]	viability [6, 10]	inhibition [7]	inhibition [8]
COC(=O)c1ccc(NC(=O)Cn2nnc3ccccc32)cc1	94%	82.5% (inactive)	94% (inactive)	109% (inactive)	108% (inactive)	17.7% (inactive)	90%	108%	0.13% (inactive)	0% (inactive)
C=C(C)c1cccc(C(C)(C)NC(=O)Nc2ncccn2)c1	97.5%	107% (inactive)	97.5% (inactive)	81% (inactive)	66.7% (inactive)	-9% (inactive)	75.7%	66.7%	-4.08% (inactive)	-4.73% (inactive)
CC(C)CC(=O)CN1C(=O)C2(OCCO2)c2ccccc21	93.5%	107% (inactive)	93.5% (inactive)	101% (inactive)	89.6% (inactive)	-6.21% (inactive)	95.8%	89.6%	-5.14% (inactive)	1.83% (inactive)
CC(=O)N1CCc2cc(S(=O)(=O)NC(C(=O)NCc3ccccc3)C(C)C)ccc21 (stereo not given)	97%	95.5% (inactive)	97% (inactive)	94.6% (inactive)	102% (inactive)	12.1% (inactive)	90.1%	102%	-2.5% (inactive)	-10% (inactive)
O=C(O)C1CC=CCC1C(=O)Nc1ccc(S(=O)(=O)N2CCCc3ccccc32)cc1 (stereo not given)	85.5%	88% (inactive)	85.5% (inactive)	64.4% (inactive)	98.7% (inactive)	4.55% (inactive)	94.1%	98.7%	-3.73% (inactive)	0% (inactive)
COc1cccc(C2=NOC(C(=O)Nc3ccc(C(C)=O)cc3)C2)c1 (stereo not given)	96%	98.5% (inactive)	96% (inactive)	96.6% (inactive)	100% (inactive)	16.6% (inactive)	83.6%	100%	-1.58% (inactive)	-4.73% (inactive)
C[C@@H]1C[C@H](O)c2cc(Cl)ccc2N1	104%	88.5% (inactive)	104% (inactive)	86.1% (inactive)	87.1% (inactive)	7.69% (inactive)	79.4%	87.1%	-5.84% (inactive)	-3.33% (inactive)
COc1ccc(N2CCN(CCCNC(=O)C3CCCN(S(=O)(=O)c4cnc[nH]4)C3)CC2)cc1 (stereo not given)	95.5%	102% (inactive)	95.5% (inactive)	93.4% (inactive)	103% (inactive)	14% (inactive)	89%	103%	-4% (inactive)	-4.26% (inactive)
CCC(C)NC(=O)c1ccccc1NC(=O)C(C)N(c1ccccc1)S(C)(=O)=O (stereo not given)	93%	102% (inactive)	93% (inactive)	89.5% (inactive)	94.5% (inactive)	-7.6% (inactive)	102%	94.5%	-4.19% (inactive)	5.57% (inactive)
Cc1ccccc1N1C(N)=NC(N)=NC1(C)C	107%	84% (inactive)	107% (inactive)	98.3% (inactive)	90.6% (inactive)	-0.97% (inactive)	91.5%	90.6%	-3.9% (inactive)	-3.17% (inactive)
C/C=C(\C)c1nnc(NC(=O)C(C)C)s1	92.5%	82.5% (inactive)	92.5% (inactive)	101% (inactive)	98.7% (inactive)	9.51% (inactive)	89.2%	98.7%	-4.05% (inactive)	2.79% (inactive)
CC1CN(C(=O)c2scc3c2OCCO3)CC(C)O1 (stereo not given)	102%	76% (inactive)	102% (inactive)	101% (inactive)	104% (inactive)	12.1% (inactive)	91.9%	104%	-7.3% (inactive)	5.24% (inactive)
CCCCNC(=O)c1nc2ncc(Br)cn2n1	108%	75% (inactive)	108% (inactive)	100% (inactive)	85.4% (inactive)	-5.97% (inactive)	91.4%	85.4%	-3.51% (inactive)	-2.3% (inactive)
Cc1cc(C)nc(SCC(=O)Nc2ncc3c(n2)CCCC3=O)n1	98.5%	93.5% (inactive)	98.5% (inactive)	99% (inactive)	112% (inactive)	12.5% (inactive)	99.3%	112%	-1.17% (inactive)	-4.13% (inactive)
CC(=O)Nc1c(Cl)n(C(C)=O)c2ccccc12	85%	65% (inactive)	85% (inactive)	71.6% (inactive)	84% (inactive)	-6.37% (inactive)	90.4%	84%	-7.57% (inactive)	5.5% (inactive)
CCN(CC)CCCC1(CN)OCCc2ccccc21 (stereo not given)	98.5%	88.5% (inactive)	98.5% (inactive)	93.3% (inactive)	83.8% (inactive)	-18.9% (inactive)	103%	83.8%	-0.39% (inactive)	23.8% (inactive)
N#CCSc1nc2c(c(C3CC=CCC3)c1C#N)CCC2 (stereo not given)	88.5%	81.5% (inactive)	88.5% (inactive)	63.4% (inactive)	100% (inactive)	12.8% (inactive)	87.2%	100%	-3.07% (inactive)	-1.94% (inactive)
Brc1cccc(-c2cnc3n2CCCCC3)c1	95.5%	89.5% (inactive)	95.5% (inactive)	67.1% (inactive)	91.5% (inactive)	11.1% (inactive)	80.4%	91.5%	-6.53% (inactive)	4.26% (inactive)
CCCC(=O)Nc1cccc(NC(=O)CN2CCN(c3ccccc3OC)CC2)c1	98.5%	83% (inactive)	98.5% (inactive)	96.6% (inactive)	82.9% (inactive)	-3.71% (inactive)	86.6%	82.9%	-5.81% (inactive)	-4.92% (inactive)
c1ccc(Cc2nnc3n2CCCCC3)cc1	99%	90% (inactive)	99% (inactive)	93.9% (inactive)	99.2% (inactive)	1.42% (inactive)	97.7%	99.2%	-7.2% (inactive)	0.82% (inactive)
FC(F)(F)c1cccc(N2CCN(c3nnnn3-c3ccccc3)CC2)c1	85%	88.5% (inactive)	85% (inactive)	81% (inactive)	84.7% (inactive)	0.31% (inactive)	84.4%	84.7%	-5.84% (inactive)	-2.22% (inactive)
CC(CCc1ccccc1)NCc1ccncc1 (stereo not given)	102%	99.5% (inactive)	102% (inactive)	108% (inactive)	84.9% (inactive)	-4.29% (inactive)	89.2%	84.9%	-6.53% (inactive)	0.48% (inactive)
CCCNC(=O)NC(C(=O)OC)C12CC3CC(CC(C3)C1)C2 (stereo not given)	101%	76.5% (inactive)	101% (inactive)	80.4% (inactive)	102% (inactive)	10.1% (inactive)	91.6%	102%	-5% (inactive)	-1.5% (inactive)
COc1ccc(NC(=O)CN2CCN(CC(=O)Nc3cc(OC)cc(OC)c3)CC2)cc1	79%	96.5% (inactive)	79% (inactive)	97.8% (inactive)	83.1% (inactive)	-5.3% (inactive)	88.4%	83.1%	-3.77% (inactive)	0.66% (inactive)
CCOC(=O)c1[nH]c(=O)c2ccccc2c1O	106%	94.5% (inactive)	106% (inactive)	95.8% (inactive)	90.8% (inactive)	-0.03% (inactive)	90.8%	90.8%	-10% (inactive)	-8.41% (inactive)
Cc1nc2c(=O)oc3ccccc3c2n1-c1ccccc1	117%	100% (inactive)	117% (inactive)	107% (inactive)	98.4% (inactive)	13.4% (inactive)	85.1%	98.4%	-6.93% (inactive)	2.74% (inactive)
C=CCc1cc(OC)ccc1OCC(O)CN1CCN(c2ccc(OC)cc2)CC1 (stereo not given)	82.5%	78% (inactive)	82.5% (inactive)	89% (inactive)	99.6% (inactive)	-4.29% (inactive)	104%	99.6%	0.13% (inactive)	8.57% (inactive)
COc1cccc(Oc2ccc(N)cn2)c1	87%	106% (inactive)	87% (inactive)	109% (inactive)	88.1% (inactive)	3.66% (inactive)	84.4%	88.1%	-2.37% (inactive)	-4.43% (inactive)
CN1C(=O)CSc2ccc(NC(=O)N3CCN(c4ccccn4)CC3)cc21	102%	88.5% (inactive)	102% (inactive)	58.2% (inactive)	91.3% (inactive)	12.2% (inactive)	79.1%	91.3%	-0.4% (inactive)	3.61% (inactive)
COC(=O)c1c(NC(=O)c2ccc(S(=O)(=O)N3CCOCC3)cc2)sc2c1CCN(C)C2	96%	106% (inactive)	96% (inactive)	94.8% (inactive)	90% (inactive)	-5.3% (inactive)	95.3%	90%	-5.26% (inactive)	-7.46% (inactive)
